Only some compounds are listed: those with a hit (about 29% of all), similar ones and a draw of the others.
CYP2C19 inhib = inhibitors of human CYP2C19 | P33261 | CYP2C19 Supersomes, luciferin-H EGE luminescence, 30 min | inhibition, % at 5 µM | 96,000 tested, 21% active;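 active = CYP2C19 inhibition above a set limit at 5 µM in the primary screen, cut at about 50% in these data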
CYP2C19 activ = cytochrome P450 2C19 (human) activation. P33261. activation factor at 5 µM. recombinant CYP2C19, luciferin-H EGE luminescence; active compounds read high; 0 = fully inhibited enzyme, 1 = untreated enzyme. AID 1025. 96,000 tested, under 10 active;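 active = activation factor of at least 2 at 5 µM in the primary screen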
Ecoli tolC = blocks growth of E. coli BW25113 tolC mutant; growth inhibition, % at 10 µM (by protocol); OD615; 65,000 tested, 2.2% active;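 active = growth inhibition at or above a cutoff equal to the mean over every tested compound plus 3 SD, cut at about 60% in these data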;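 also: growth measured after 20 h incubation at 37 °C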
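Test system: E. coli BW25113 ΔtolC::kan bacteria; incubation: 37 °C, 20 h exposure; medium: LB broth supplemented with 50 µg/mL kanamycin; read-out basis: percent growth inhibition; signal: A615 absorbance measurement; compound: 10 µM final, single dose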
Ecoli WT expand = growth inhibitors of E. coli BW25113 wild type. 98,000 tested, 0.15% active. growth inhibition, % at 100 µM. OD600 absorbance;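 active = growth inhibition above about 50% at one test dose, limit read from the data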;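 also: growth measured after 20 h incubation at 37 °C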
CYP2C9 inh = blocks human cytochrome P450 2C9. CYP2C9 Supersomes, luciferin-H conversion, luminescence. inhibition, % at 5 µM. 96,000 tested, 20% active;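 active = blocking of liver enzyme CYP2C9 beyond about 50% at 5 µM, limit read from the data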
Target sequence (P11712 whole entry, looked up): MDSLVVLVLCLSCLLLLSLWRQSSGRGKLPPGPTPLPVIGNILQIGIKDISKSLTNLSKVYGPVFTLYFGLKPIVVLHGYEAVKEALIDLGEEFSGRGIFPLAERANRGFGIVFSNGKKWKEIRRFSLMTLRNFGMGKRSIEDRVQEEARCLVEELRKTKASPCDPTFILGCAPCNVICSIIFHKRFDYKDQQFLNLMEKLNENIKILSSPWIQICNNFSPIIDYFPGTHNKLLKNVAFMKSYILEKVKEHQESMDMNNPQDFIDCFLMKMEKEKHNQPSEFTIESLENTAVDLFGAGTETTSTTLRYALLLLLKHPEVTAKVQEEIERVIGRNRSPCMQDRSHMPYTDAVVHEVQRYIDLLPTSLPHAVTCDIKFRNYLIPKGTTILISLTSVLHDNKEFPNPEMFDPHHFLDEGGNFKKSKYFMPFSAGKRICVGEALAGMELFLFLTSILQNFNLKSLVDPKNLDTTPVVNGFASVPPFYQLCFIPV
CYP2C9 activ = activators of human CYP2C9 | recombinant CYP2C9, luciferin-H conversion, luminescence; active compounds read high; factor 1 = untreated enzyme, 0 = blocked | activation factor at 5 µM | P11712 | AID 1024 | 96,000 tested, 1.4% active;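 active = activation factor of 2 or more for CYP2C9 at a 5 µM dose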
Of the large screens only hits and unclear results are named; the others gave an inactive call.

CCOC(=O)c1ccc(NC(=O)CSc2nc3c(c(=O)n2C)SC(C)C3)cc1 (stereo not drawn)	CYP2C9 inh 51.2
COC(=O)C1=C(C)NC(C)=C(C(=O)OC)C1c1ccccc1[N+](=O)[O-]	none (no result: CYP2C19 inhib, CYP2C19 activ, Ecoli WT expand, CYP2C9 inh, CYP2C9 activ)
CC1=C(C(=O)Nc2ccccc2)C(c2sccc2C)n2nnnc2N1 (stereo not drawn)	none (no result: Ecoli tolC)
Cc1nc2ccccc2c(=O)n1NC(=O)Cc1ccc(Br)cc1	CYP2C9 inh 85 (no result: Ecoli tolC)
Cc1ccc2c(c1)NC(=O)C(N1CCOCC1)(C(F)(F)F)O2 (stereo not drawn)	CYP2C19 inhib 55
O=C1CSC(=Nc2cc(Cl)ccc2Cl)N1	CYP2C9 inh 72
CCN1C=C(C(=O)OC)C(c2cccc(C)c2)C(C(=O)OC)=C1	CYP2C19 inhib 69.8, CYP2C9 inh 74.2
CCc1ccc(NC(=O)CCn2cccc2)cc1	CYP2C19 inhib 71 (no result: Ecoli tolC)
Cc1cccnc1Nc1nc(-c2ccc(O)cc2O)cs1	Ecoli tolC 100
Cc1ccc(C)c(N(CC(=O)NC2CCCC2)C(=O)c2cc3cc4cccc(C)c4nc3s2)c1	CYP2C9 inh 95.6 (no result: Ecoli tolC)
O=C(Cn1c(=O)oc2cc(S(=O)(=O)N3CCCC3)ccc21)N1CCN(c2ccccn2)CC1	none
Cc1ccc(S(=O)(=O)Nc2ccc3c(c2)nc(CN2CCCC2)n3C)cc1	none (no result: Ecoli tolC)
O=C(Oc1ccc2[nH]cc(CCN3C(=O)c4ccccc4C3=O)c2c1)c1ccco1	CYP2C9 inh 76
Nc1nnc(-c2ccccc2)c(-c2ccccc2)n1	none
Cc1cc[n+](-c2nc([O-])sc2/C=N/Nc2ccc([N+](=O)[O-])cc2)cc1	none (no result: Ecoli tolC)
COc1cccc(C(=O)Cn2c(=O)n(CC3CCCO3)c(=O)c3ccccc32)c1 (stereo not drawn)	none
COc1cc(-c2nnc(SCC(=O)Nc3cc(C)on3)n2C)cc(OC)c1O	none
CN(C)/C=N/c1sccc1C(N)=O	none
Nn1c(Cc2cccc3ccccc23)nnc1SCn1nnc2ccccc2c1=O	none (no result: Ecoli tolC)
CC1(C)CC(=O)C2=C(C1)NCN(Cc1ccc3c(c1)OCO3)C2	CYP2C9 inh 85
CCOC(=O)CSc1ncnc2c1sc1nc(N3CCOCC3)c3c(c12)CCCC3	CYP2C9 inh 54 (no result: Ecoli tolC)
CCOC(=O)c1sc(C)c2c(=O)n(CCCN3CCOCC3)cnc12	none
CCOc1ccc(-n2cc(C(=O)Nc3ccc(Cl)cn3)c3cc(OC)c(OC)cc3c2=O)cc1	none (no result: Ecoli tolC)
Brc1ccc(CN2CCSCC2)cc1	CYP2C19 inhib 59 (no result: Ecoli tolC)
Cc1cc(NC(=O)COC(=O)CCC(=O)c2ccc(F)cc2)no1	none
O=C(CSc1nc2ccccc2s1)Nc1nccs1	CYP2C19 inhib 52.9 (no result: Ecoli tolC)
CCOCCCNS(=O)(=O)c1cc(Br)cc2c1N(C(=O)C1CC1)CC2	CYP2C9 activ 2.3
CCOC(=O)CC1(C)NC(=O)c2c(C)sc(C(=O)OCC)c2N1 (stereo not drawn)	none
CS(=O)(=O)N(CC(=O)NCc1ccc2c(c1)OCO2)Cc1ccc(Cl)cc1	CYP2C19 inhib 79, CYP2C9 inh 81
Cc1c(C(=O)NCCSCc2ccc(Cl)cc2Cl)cccc1[N+](=O)[O-]	none (no result: Ecoli tolC)
O=c1/c(=C/c2ccccn2)sc2n1CN(c1ccccc1)CN=2	none
COc1ccc(CN2C(=O)NC3(CCCCCC3)C2=O)cc1F	CYP2C19 inhib 88 (no result: Ecoli WT expand)
COc1ccc(S(=O)(=O)N(CC(C)C)CC(C)C)c2cccnc12	CYP2C9 inh 92 (no result: Ecoli tolC)
COc1cccc(-c2ccc(-c3noc(-c4cccs4)n3)c(OC)n2)c1	none (no result: Ecoli tolC)
CCCN1C=CC(=C2C(=O)c3ccccc3C2=O)C=C1	CYP2C19 inhib 76, CYP2C9 inh 58
Cc1nc(S(=O)(=O)N2CCOCC2)c(C#N)c(C)c1Cl	none
Nc1nnc(SCC(=O)NC23CC4CC(CC(C4)C2)C3)s1	none (no result: Ecoli tolC)
Cc1csc(NC(=O)CCn2c(=O)sc3ccccc32)n1	CYP2C19 inhib 79, CYP2C9 activ 3.6
Cc1ccc(NC(=O)c2cc(N3C(=O)C4CC=CCC4C3=O)ccc2N2CCCCC2)cc1 (stereo not drawn)	none (no result: Ecoli tolC)
CCc1cc2c(=O)c(-c3nc4ccccc4[nH]3)coc2c(CN2CCCC(C)C2)c1O (stereo not drawn)	none (no result: CYP2C19 inhib, CYP2C19 activ, Ecoli WT expand, CYP2C9 inh, CYP2C9 activ)
COCc1cc(C)nc(N)c1C#N	none
Cn1c(-c2ccc3c(c2)OCO3)cnc1N	Ecoli tolC 90.8
CCCCNC(=O)Nc1ccnn1C1CCCCC1	CYP2C19 inhib 56.8
O=C(Nc1nnc(COc2ccc(Cl)cc2)s1)c1ccc([N+](=O)[O-])cc1	none (no result: Ecoli tolC)
CCCC12CN3CC(CCC)(CN(C1)C3C(O)C(O)C(O)CO)C2=O (stereo not drawn)	none
O=C(CNc1cccc(Cl)c1)c1ccc(Cl)cc1	CYP2C19 inhib 86.2 (no result: Ecoli tolC)
O=C(OCCCc1ccncc1)c1ccc(S(=O)(=O)N2CCOCC2)cc1	CYP2C19 inhib 96, CYP2C9 inh 97
COc1ccc(CCn2c(-c3ccco3)nc3ccccc3c2=O)cc1OC	CYP2C19 inhib 95
O=C(CN1C(=O)CCS(=O)(=O)c2ccccc21)Nc1ccc2c(c1)OCCO2	none (no result: CYP2C19 inhib, CYP2C19 activ, CYP2C9 inh, CYP2C9 activ)
COc1cccc(COc2cc3ccccc3nc2C)c1	CYP2C9 inh 78 (no result: Ecoli tolC)
COc1ccccc1NC(=O)CS(=O)(=O)c1cccc2nsnc12	CYP2C9 activ 2.5
CC(C)(C)NC(=O)CSc1nc2ccccc2n1-c1ccccc1	CYP2C19 inhib 99, CYP2C9 inh 100 (no result: Ecoli tolC)
CCc1ccc(CNc2ccc3c(c2)ncn3C)cc1	CYP2C19 inhib 70
O=C(Cc1cscn1)c1ccc(O)cc1O	none
CCC(C)(C)n1nnnc1C(c1cc2cc3c(cc2[nH]c1=O)OCO3)N1CCN(C)CC1 (stereo not drawn)	none
Cc1ccc(NC(=O)c2ccc(-c3nn(C)c(=O)c4ccccc34)cc2)cc1	CYP2C9 inh 57.1 (no result: Ecoli tolC)
N#CCCCSc1ncccc1-c1nc2ccccc2[nH]1	none (no result: CYP2C19 inhib, CYP2C19 activ, CYP2C9 inh, CYP2C9 activ)
CCCCNC(=O)c1sc(=S)n2c1[nH]c(=O)c1ccccc12	Ecoli tolC 100, CYP2C9 inh 94
CCN(CC)C(=O)c1ccc(C(=O)c2ccccc2)cc1	none (no result: Ecoli tolC)
COc1ccc(NC(=O)CSc2nnc(-c3ccccn3)n2N)c(OC)c1	none
OCCN(CCO)c1ncnc2c1sc1nc(N3CCOCC3)c3c(c12)CCCC3	CYP2C19 inhib 81, CYP2C9 inh 89
CC(=O)NCCn1c(SCC(=O)OCc2ccccc2)nc2ccccc2c1=O	CYP2C19 inhib 86, CYP2C9 inh 52
CN(C)CCCNCCCNC(=O)/C(=N\O)c1ccccn1	none (no result: CYP2C19 inhib, CYP2C19 activ, CYP2C9 inh, CYP2C9 activ)
NC(=O)CSc1nnc(-c2ccc(O)cc2)n1Cc1ccco1	none (no result: CYP2C19 inhib, CYP2C19 activ, Ecoli WT expand, CYP2C9 inh, CYP2C9 activ)
COCCCNS(=O)(=O)c1ccc2c(c1)OCCO2	CYP2C19 inhib 78.4
Cc1ccc2c(C)nc(NC3=NCN(C(C)C)CN3)nc2c1	none (no result: CYP2C19 inhib, CYP2C19 activ, Ecoli WT expand, CYP2C9 inh, CYP2C9 activ)
CS(=O)(=O)N(Cc1ccc(C(=O)NC2CCCCC2O)cc1)c1ccccc1 (stereo not drawn)	none
NC(=O)C1(N2CCCCC2)CCN(S(=O)(=O)c2cc(Cl)ccc2Cl)CC1	CYP2C19 inhib 90, CYP2C9 activ 2.7
